Experimental data: ChEMBL document CHEMBL1152550, “Synthesis and structure-activity relationships of N-aryl(indol-3-yl)glyoxamides as antitumor agents” (Bioorg Med Chem, 2009)

Tests used:
Type in all cases: functional, cell-based
[1] = Cytotoxicity against human KB/HeLa cells after 48 hrs by XTT assay
L1210 = assay: Cytotoxicity against mouse L1210 cells after 48 hrs by XTT assay; conditions: L1210, 48 h
SK-OV-3 = assay: Cytotoxicity against human SKOV3 cells after 48 hrs by XTT assay; conditions: SK-OV-3, 48 h
[2] = Cell cycle arrest in human KB/HeLa cells assessed as accumulation in G2/M phase by cytometric analysis
Outline: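 HeLa/KB cells; nuclei isolated with detergent lysis, trypsin, RNA digestion and spermine chromatin stabilisation, then stained stoichiometrically with propidium iodide. Read by flow cytometry with doublet discrimination, FL2 detector collecting 564–606 nm emission; DNA histograms analysed for cell cycle phase distribution across a concentration series (dose–response).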

CCOC(=O)c1ccc(NC(=O)C(=O)c2cn(Cc3ccc(F)cc3)c3ccccc23)cc1
IC50 [1]: 3.94 µM | IC50 (L1210): 3.94 µM | IC50 (SK-OV-3): 3.94 µM

O=C(Nc1cccnc1)C(=O)c1cn(Cc2ccc(F)cc2)c2ccccc12
IC50 [1]: 4.69 µM | IC50 (L1210): 4.69 µM | IC50 (SK-OV-3): 4.69 µM

COc1cc(NC(=O)C(=O)c2cn(Cc3ccc(F)cc3)c3ccccc23)cc(OC)c1OC
IC50 [1]: 0.378 µM | IC50 (L1210): 0.378 µM | IC50 (SK-OV-3): 3.78 µM

O=C(C(=O)N1CCN(c2ccncc2)CC1)c1cn(Cc2ccc(F)cc2)c2ccccc12
IC50 [1]: > 10 µM | IC50 (L1210): 3.96 µM | IC50 (SK-OV-3): > 10 µM

O=C(Nc1ccc([N+](=O)[O-])cc1)C(=O)c1cn(Cc2ccc(F)cc2)c2ccccc12
IC50 [1]: > 10 µM | IC50 (L1210): > 10 µM | IC50 (SK-OV-3): > 10 µM

O=C(Nc1ccc(Br)cc1)C(=O)c1cn(Cc2ccc(F)cc2)c2ccccc12
IC50 [1]: 3.88 µM | IC50 (L1210): 3.88 µM | IC50 (SK-OV-3): 3.88 µM

O=C(Nc1ccccn1)C(=O)c1cn(Cc2ccc(F)cc2)c2ccccc12
IC50 [1]: > 10 µM | IC50 (L1210): 8.3 µM | IC50 (SK-OV-3): > 10 µM

N#Cc1ccc(NC(=O)C(=O)c2cn(Cc3ccc(F)cc3)c3ccccc23)cc1
IC50 [1]: > 10 µM | IC50 (L1210): > 10 µM | IC50 (SK-OV-3): > 10 µM

O=C(Nc1ccncc1)C(=O)c1cn(Cc2ccc(F)cc2)c2ccccc12
IC50 [1]: 0.054 µM | IC50 (L1210): 0.455 µM | IC50 (SK-OV-3): 0.455 µM | Activity [2]: Dose-dependent effect

O=C(Nc1ccc(F)cc1)C(=O)c1cn(Cc2ccc(F)cc2)c2ccccc12
IC50 [1]: 7.94 µM | IC50 (L1210): 4.48 µM | IC50 (SK-OV-3): > 10 µM

O=C(Nc1ccncc1)C(=O)c1cn(Cc2ccc(Cl)cc2)c2ccccc12 [INDIBULIN]
IC50 [1]: 0.044 µM | IC50 (L1210): 0.044 µM | IC50 (SK-OV-3): 0.077 µM | Activity [2]: Dose-dependent effect
